Hits are enriched below; roughly 4% of the tested compounds scored in any of these assays.
KCNQ1 block: human KCNQ1 channel inhibition | P51787 | CHO-K1 KCNQ1, FluxOR thallium flux fluorescence; stronger effect = higher value | B-score at 10 µM | 1.3% of 310,000 active;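 active means compounds whose thallium flux B-score, printed positive for inhibition, exceeds three library SD while starting fluorescence stays within three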;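 further: channel opened by potassium depolarization with thallium stimulus after 20 min compound exposure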
Target sequence (P51787 whole entry, looked up): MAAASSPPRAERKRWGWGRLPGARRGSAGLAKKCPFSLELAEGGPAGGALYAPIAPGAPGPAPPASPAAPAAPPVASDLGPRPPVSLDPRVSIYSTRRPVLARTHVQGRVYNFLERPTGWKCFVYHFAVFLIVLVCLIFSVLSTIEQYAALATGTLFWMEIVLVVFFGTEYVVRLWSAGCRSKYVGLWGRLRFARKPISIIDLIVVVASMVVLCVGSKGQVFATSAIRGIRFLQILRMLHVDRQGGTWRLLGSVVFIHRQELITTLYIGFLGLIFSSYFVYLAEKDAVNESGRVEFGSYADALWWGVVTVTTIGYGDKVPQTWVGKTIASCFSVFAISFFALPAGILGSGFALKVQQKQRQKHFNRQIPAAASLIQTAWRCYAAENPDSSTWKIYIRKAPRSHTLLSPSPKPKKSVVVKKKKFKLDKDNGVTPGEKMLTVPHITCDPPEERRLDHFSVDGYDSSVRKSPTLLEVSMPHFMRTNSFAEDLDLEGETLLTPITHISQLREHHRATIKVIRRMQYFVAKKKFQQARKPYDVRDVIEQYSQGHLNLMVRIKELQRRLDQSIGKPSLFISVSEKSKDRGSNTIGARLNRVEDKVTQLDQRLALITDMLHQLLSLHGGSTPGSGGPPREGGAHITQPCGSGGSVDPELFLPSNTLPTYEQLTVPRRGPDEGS
hERG protect: compounds protecting human hERG from proarrhythmic drug block | Q12809 | CHO-hERG, FluxOR thallium flux, dofetilide IC70 present | activation (rescue from dofetilide block), less the hit threshold, % at 10 µM | 0.51% of 310,000 active;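 active means activation above the mean of controls blocked by dofetilide plus 5 SD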;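 further: thallium influx through hERG after potassium depolarization seen as dye fluorescence rise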
KCNK9 block: inhibitors of human KCNK9 two-pore domain potassium channel. Q9NPC2. HEK293 KCNK9, FluxOR thallium flux fluorescence; stronger effect = lower value. B-score at 10 µM. 1.2% of 310,000 active. AID 488922;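 active means ratio B-score over 3 SD below the library mean, with starting fluorescence within 5 SD of its mean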;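 further: negative B-score means less thallium flux so channel inhibition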
KCNK3 block: human KCNK3 channel inhibition, primary screen. O14649. CHO-KCNK3 thallium flux, FluxOR fluorescence; stronger effect = lower value. B-score at 10 µM. 0.84% of 340,000 active;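 active means B-score under library mean minus 4 SD, starting fluorescence ratio at most library mean plus 5 SD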;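 further: more negative B-score means stronger inhibition of thallium flux through KCNK3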
PHOSPHO1 inh: blocks human PHOSPHO1 phosphatase activity | inhibition, % at 13.3 µM | Q8TCT1 | 1.1% of 290,000 active | AID 1565 | recombinant PHOSPHO1, absorbance phosphatase assay; in the data active means inhibition above about 60%
KCNQ1 pot: potentiators or activators of human KCNQ1 potassium channel | CHO-K1 KCNQ1, thallium flux FluxOR fluorescence; stronger effect = higher value | B-score at 10 µM | 0.35% of 310,000 active | AID 2648;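 active means fluorescence ratio B-score, a plate-corrected score, at least three library SD, with initial intensity B-score within 5 SD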
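System: Stable KCNQ1 CHO-K1 line | Incubation: 90 min dye loading and 20 min compound exposure, both at room temperature | Measure: Ratio B score | Medium: Assay buffer for compound exposure, DMSO matched across wells | Compound dosing: Single-concentration screen | Probe or stimulus: K+/Tl+ depolarizing stimulus | Measured by: Kinetic FluxOR fluorescence, 10 s baseline plus 110 s post-stimulus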
Large screens that a line does not name were inactive.

Cc1ncsc1C(=O)N1CCCC(C(=O)c2ccc3ccccc3c2)C1 (centres undefined)	none
O=C(CSc1nc2ccccc2[nH]1)c1ccc(Cl)s1	PHOSPHO1 inh 103
CCC(=O)c1ccc(OCC(O)CN(CCc2ccccc2)Cc2ccccc2)cc1 (centres undefined)	KCNQ1 block 7
CCNc1nc(NC(C)C)nc(N(C#N)CC(=O)OC)n1	none
Cc1ccc(Oc2ncccc2NC(=O)CC2(CC(=O)O)CCCC2)c2c1CCC2	none
CCCOc1ccc(C(=O)Nn2c(C)nc3ccccc3c2=O)cc1	hERG protect 6.5
CCc1nnc(NS(=O)(=O)c2ccc(NC(=O)OC)cc2)s1	none
O=C(O)CNC(=O)c1ccc(NC(=O)/C(=C/c2ccccc2)NC(=O)c2ccccc2Br)cc1	none
COc1ccc(N(C(=O)c2snc(C(N)=O)c2N)C(C(=O)NC2CCCCC2)c2ccc(C)o2)c(OC)c1 (centres undefined)	KCNQ1 block 6
CN(CCC#N)C(=O)COC(=O)c1c2c(nc3ccccc13)/C(=C\c1ccco1)CC2	KCNK3 block -8.87 (no result: KCNQ1 block, hERG protect, KCNK9 block, PHOSPHO1 inh, KCNQ1 pot)
O=[N+]([O-])c1ccccc1/C=C/C=N/n1c(-c2ccc(Cl)cc2)n[nH]c1=S	PHOSPHO1 inh 104
CN1c2ccsc2C(O)=C(C(=S)Nc2ccc(F)c(Cl)c2)S1(=O)=O	PHOSPHO1 inh 92.3
O=C(Cc1ccccc1)Nc1cccc(-c2nnc(-c3ccco3)o2)c1	none
O=C(N/N=C/c1ccoc1)c1ccc([N+](=O)[O-])cc1	none
CN(C)c1ccc(/C=C/c2cc[n+](C)cc2)cc1	KCNQ1 block 7, PHOSPHO1 inh 102
O=C(COC(=O)c1ccc2c(c1)OCO2)Nc1nc(-c2ccccc2)cs1	none
c1ccc(-c2nnc(SCc3nc4ccccc4[nH]3)n2Cc2ccco2)cc1	PHOSPHO1 inh 96
Cc1ccc(N2CC(C(=O)NCCc3ccc(S(N)(=O)=O)cc3)CC2=O)cc1 (centres undefined)	none
CCOc1ccccc1N1CSC2=C(C#N)C(c3c(OC)ccc4ccccc34)CC(=O)N2C1 (centres undefined)	PHOSPHO1 inh 92
C=CCn1c(-c2csc3ccccc23)n[nH]c1=S	PHOSPHO1 inh 102
CN(c1ccccc1)S(=O)(=O)c1cccc(NC(=O)CSc2nccc(=O)[nH]2)c1	KCNK3 block -9.8 (no result: KCNQ1 block, hERG protect, KCNK9 block, PHOSPHO1 inh, KCNQ1 pot)
Cc1ccc2c([N+](=O)[O-])c(C)ccc2n1	PHOSPHO1 inh 65.2
Cc1ccc(NC(=O)c2ccc3c(c2)OCCO3)cc1S(=O)(=O)Nc1cccc(Cl)c1	KCNQ1 block 6
COc1ccc2oc(C(=O)OCC(=O)N3CCCCC3C)c(C)c2c1 (centres undefined)	none (no result: KCNQ1 block, hERG protect, KCNK9 block, PHOSPHO1 inh, KCNQ1 pot)
Cc1ccc(CNC(=O)CN2C(=O)NC(C)(c3ccccc3Cl)C2=O)cc1 (centres undefined)	none
CC(C)NC(=O)c1sc2nc3c(c(-c4cccs4)c2c1N)CN(C)CC3	PHOSPHO1 inh 63
CC(=O)c1ccc(OCCOc2ccc([N+](=O)[O-])cc2)cc1	none
CN(CC(=O)NC1CC(C)(C)NC(C)(C)C1)S(=O)(=O)c1ccc(Br)cc1	none
CCCSc1nc(N)nc(-c2cccs2)c1C#N	KCNK9 block -6.9
COc1ccccc1CNC(=O)c1sccc1C	none
Cc1noc(C)c1COC(=O)c1ccc2c(c1)S(=O)(=O)c1ccccc1C2=O	PHOSPHO1 inh 81.7
COc1ccc(C(=O)CCS(=O)(=O)c2ccc(C)cc2)cc1OC	KCNQ1 pot 8
Cc1ccc(-c2cc(-c3ccc(F)cc3)n[nH]2)c(O)c1	KCNQ1 block 6
C=CCn1c(SCc2nc3ccccc3[nH]2)nnc1-c1cccc(OC)c1	PHOSPHO1 inh 71
COc1ccc(CCN2CC(C(=O)N3CCCCCC3)CCC2=O)cc1 (centres undefined)	none
CCCCN(CCCC)S(=O)(=O)c1ccc(NC(=O)c2ccc([N+](=O)[O-])cc2Cl)cc1	KCNQ1 block 7
Cc1ccc(CSCC(=O)NCc2ccc(F)cc2)cc1	none

From PubChem
